Measurements: ChEMBL document CHEMBL1126301, “Anti-HIV-I activity of linked lexitropsins” (J Med Chem, 1992)
Values after ≈ are worked out from the molar mass of the structure shown. Active and inactive are the calls of the source. No cut-off for these calls is given here.

Assays:
[1] = test system: Murine leukemia virus; assay: Inhibitory activity on moloney murine leukemia retrovirus.; assay type: functional
Procedure, shortened: (§1)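 SC-1 cells (3.5 × 10⁴ mL⁻¹) seeded in 5% FBS-MEM 1 day ahead. Compound dilutions added in triplicate, then 20-40 pfu Moloney virus per well, shaken at 0, 30 and 60 min. Incubated 5 days, 37 °C, 5% CO₂; viability checked for toxicity. Then UV 3 min, XC cells overlaid (2 × 10⁵ mL⁻¹), 4 days, 0.5% crystal violet stain, plaques counted. MIC₅₀ interpolated between two dilutions.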

[2] = test system: Murine leukemia virus; assay: Concentration inhibiting moloney murine leukemia retrovirus; assay type: functional; procedure, shortened: as §1
[3] = Therapeutic index(TI) was measured as ratio of TD50 and MIC50 (Retrovirus); conditions: retroviridae
[4] = test system: CCRF-CEM; assay: Inhibitory activity against T4-lymphocytes (CEM cell line) infected with HIV-1; inactive; assay type: functional, cell-based; conditions: Homo sapiens
[5] = test system: CCRF-CEM; assay: Inhibition of T4-lymphocytes (CEM cell line) infected with HIV-1.; assay type: functional, cell-based; conditions: Homo sapiens
[6] = test system: CCRF-CEM; assay: (§2) Inhibitory activity against T4-lymphocytes (CEM cell line) infected with HIV-1; moderate; assay type: functional, cell-based; conditions: Homo sapiens
[7] = test system: Human immunodeficiency virus 1; assay: Inhibitory activity against HIV-1 in T4-lymphocytes (CEM cell line).; assay type: functional, organism-based; conditions: Human immunodeficiency virus 1, CCRF-CEM
[8] = test system: HIV-1; assay: Therapeutic index (TI) was measured as ratio of IC50 and EC50 (HIV-1); conditions: human immunodeficiency virus 1; read-out: TI50
[9] = test system: CCRF-CEM; assay: Inhibitory activity against T4-lymphocytes (CEM cell line) infected with HIV-1; active; assay type: functional, cell-based; conditions: Homo sapiens
[10] = test system: Human immunodeficiency virus 1; assay: as §2; assay type: functional, organism-based; conditions: CCRF-CEM

Row | IC50 [5] | EC50 [7] | Structure (SMILES) | TD50 [1] | TI [3] | Activity [6] | also measured
1 |  |  | Cc1cn([C@H]2C[C@H](N=[N+]=[N-])[C@@H](CO)O2)c(=O)[nH]c1=O [ZIDOVUDINE] | >100 µg/mL | > 714000 TD50/MIC50 |  | MIC50 [2]: 0.0014 µg/mL (≈ 0.00524 µM)
2 | > 127 µM |  | Cn1cc(NC(=O)[C@@H]2CCC(N)=N2)cc1C(=O)NCCC(=N)N |  |  |  | Activity [4]: inactive
3 | > 100 µM |  | Cn1cc(NC(=O)c2cc(NC(=O)c3cc(NC(=O)CCCCCCC(=O)Nc4cc(C(=O)Nc5cc(C(=O)Nc6cc(C(=O)NCCC(=N)N)n(C)c6)n(C)c5)n(C)c4)cn3C)cn2C)cc1C(=O)NCCC(=N)N |  |  |  | Activity [4]: inactive
4 | 181 µM | 5.6 µM | Cn1cc(NC(=O)c2cc(NC(=O)[C@@H]3CCCC[C@H]3C(=O)Nc3cc(C(=O)Nc4cc(C(=O)NCCC(=N)N)n(C)c4)n(C)c3)cn2C)cc1C(=O)NCCC(=N)N |  |  | Moderate | 
5 |  |  | Cn1cc(NC(=O)c2cc(NC(=O)CCCCCCC(=O)Nc3cc(C(=O)Nc4cc(C(=O)NCCC(=N)N)n(C)c4)n(C)c3)cn2C)cc1C(=O)NCCC(=N)N |  |  |  | Activity [4]: inactive
6 |  |  | Nc1ccn([C@H]2CC[C@@H](CO)O2)c(=O)n1 [ZALCITABINE] | >100 µg/mL | > 135.14 TD50/MIC50 |  | MIC50 [2]: 0.74 µg/mL (≈ 3.5 µM)
7 |  |  | Cl.Cl.Cn1cc(NC(=O)c2cc(NC(=O)c3cc(NC(=O)C4CCC4C(=O)Nc4cc(C(=O)Nc5cc(C(=O)Nc6cc(C(=O)NCCC(=N)N)n(C)c6)n(C)c5)n(C)c4)cn3C)cn2C)cc1C(=O)NCCC(=N)N (stereo not given) | 83.5 µg/mL | 1.7 TD50/MIC50 | Moderate | MIC50 [2]: > 50 µg/mL
8 | > 120 µM |  | Cn1cc(NC(=O)c2cc(NC(=O)c3cc(NC(=O)CCCCCCCCCCCCCCCCCCCCCCC(=O)Nc4cc(C(=O)Nc5cc(C(=O)Nc6cc(C(=O)NCCC(=N)N)n(C)c6)n(C)c5)n(C)c4)cn3C)cn2C)cc1C(=O)NCCC(=N)N |  |  |  | Activity [4]: inactive
9 | 57 µM | 3.9 µM | Cn1cc(NC(=O)c2cc(NC(=O)CCCCCCCCCC(=O)Nc3cc(C(=O)Nc4cc(C(=O)NCCC(=N)N)n(C)c4)n(C)c3)cn2C)cc1C(=O)NCCC(=N)N |  |  | Moderate | selectivity ratio [8]: 14.6
10 |  | 11.9 µM | Cn1cc(NC(=O)c2cc(NC(=O)Nc3cc(C(=O)Nc4cc(C(=O)NCCC(=N)N)n(C)c4)n(C)c3)cn2C)cc1C(=O)NCCC(=N)N |  |  | Moderate | 
11 |  |  | Cl.Cl.Cn1cc(NC(=O)c2cc(NC(=O)c3cc(NC(=O)[C@@H]4C5C=CC(C5)[C@H]4C(=O)Nc4cc(C(=O)Nc5cc(C(=O)Nc6cc(C(=O)NCCC(=N)N)n(C)c6)n(C)c5)n(C)c4)cn3C)cn2C)cc1C(=O)NCCC(=N)N | >100 µg/mL | > 4.54 TD50/MIC50 |  | 
12 |  |  | Cl.Cl.Cn1cc(NC(=O)c2cc(NC(=O)c3cc(NC(=O)/C=C/C(=O)Nc4cc(C(=O)Nc5cc(C(=O)Nc6cc(C(=O)NCCC(=N)N)n(C)c6)n(C)c5)n(C)c4)cn3C)cn2C)cc1C(=O)NCCC(=N)N | 100 µg/mL | 625 TD50/MIC50 |  | Activity [9]: Active
13 | 78 µM | 6.6 µM | Cn1cc(NC(=O)c2cc(NC(=O)CCCCCCCCCCC(=O)Nc3cc(C(=O)Nc4cc(C(=O)NCCC(=N)N)n(C)c4)n(C)c3)cn2C)cc1C(=O)NCCC(=N)N |  |  | Moderate | 
14 |  |  | Cl.Cl.Cl.Cn1cc(NC(=O)c2cc(NC(=O)c3cc(NC(=O)c4cc(C(=O)Nc5cc(C(=O)Nc6cc(C(=O)Nc7cc(C(=O)NCCC(=N)N)n(C)c7)n(C)c6)n(C)c5)cc(C(=O)Nc5cc(C(=O)Nc6cc(C(=O)Nc7cc(C(=O)NCCC(=N)N)n(C)c7)n(C)c6)n(C)c5)c4)cn3C)cn2C)cc1C(=O)NCCC(=N)N | >100 µg/mL | > 1.6 TD50/MIC50 |  | MIC50 [2]: 62.8 µg/mL
15 | 750 µM | 88 µM | Cn1cc(NC(=O)c2cc(NC(=O)[C@@H]3CCC(N)=N3)c[nH]2)cc1C(=O)NCCC(=N)N |  |  | Moderate | selectivity ratio [8]: 8.5
16 |  |  | Cl.Cl.Cn1cc(NC(=O)c2cc(NC(=O)c3cc(NC(=O)c4ccccc4C(=O)Nc4cc(C(=O)Nc5cc(C(=O)Nc6cc(C(=O)NCCC(=N)N)n(C)c6)n(C)c5)n(C)c4)cn3C)cn2C)cc1C(=O)NCCC(=N)N | >100 µg/mL | > 1.26 TD50/MIC50 |  | 
17 |  | 42.5 µM | Cn1cc(NC(=O)c2cc(NC(=O)[C@H]3C[C@H]3C(=O)Nc3cc(C(=O)Nc4cc(C(=O)NCCC(=N)N)n(C)c4)n(C)c3)cn2C)cc1C(=O)NCCC(=N)N |  |  | Moderate | 
18 |  |  | Cl.Cl.Cn1cc(NC(=O)c2cc(NC(=O)c3cc(NC(=O)c4ccc(C(=O)Nc5cc(C(=O)Nc6cc(C(=O)Nc7cc(C(=O)NCCC(=N)N)n(C)c7)n(C)c6)n(C)c5)cc4)cn3C)cn2C)cc1C(=O)NCCC(=N)N | >100 µg/mL | > 25.13 TD50/MIC50 |  | Activity [9]: Active

Row | IC50 [5] | EC50 [7] | Structure (SMILES) | TD50 [1] | TI [3] | Activity [6] | also measured
19 |  |  | Cl.Cl.Cn1cc(NC(=O)c2cc(NC(=O)c3cc(NC(=O)c4cncc(C(=O)Nc5cc(C(=O)Nc6cc(C(=O)Nc7cc(C(=O)NCCC(=N)N)n(C)c7)n(C)c6)n(C)c5)c4)cn3C)cn2C)cc1C(=O)NCCC(=N)N | >100 µg/mL |  | Moderate | MIC50 [2]: > 100 µg/mL
20 |  | 0.42 µM | Cn1cc(NC(=O)c2cc(NC(=O)[C@H]3CC[C@@H]3C(=O)Nc3cc(C(=O)Nc4cc(C(=O)NCCC(=N)N)n(C)c4)n(C)c3)cn2C)cc1C(=O)NCCC(=N)N |  |  |  | Activity [9]: Active
21 | 750 µM | 91 µM | Cn1cc(NC(=O)c2cc(NC(=O)[C@H]3CCC(N)=N3)c[nH]2)cc1C(=O)NCCC(=N)N |  |  | Moderate | selectivity ratio [8]: 8.2
22 |  |  | Cl.Cl.Cn1cc(NC(=O)c2cc(NC(=O)c3cc(NC(=O)/C=C\C(=O)Nc4cc(C(=O)Nc5cc(C(=O)Nc6cc(C(=O)NCCC(=N)N)n(C)c6)n(C)c5)n(C)c4)cn3C)cn2C)cc1C(=O)NCCC(=N)N | 84.29 µg/mL | 7.52 TD50/MIC50 |  | Activity [4]: inactive
23 | 168 µM | 46.3 µM | Cn1cc(NC(=O)c2cc(NC(=O)[C@H]3CCC[C@@H]3C(=O)Nc3cc(C(=O)Nc4cc(C(=O)NCCC(=N)N)n(C)c4)n(C)c3)cn2C)cc1C(=O)NCCC(=N)N |  |  | Moderate | 
24 |  |  | Cn1cc(NC(=O)c2cc(NC(=O)c3cc(NC(=O)CCCCCCCCC(=O)Nc4cc(C(=O)Nc5cc(C(=O)Nc6cc(C(=O)NCCC(=N)N)n(C)c6)n(C)c5)n(C)c4)cn3C)cn2C)cc1C(=O)NCCC(=N)N |  |  |  | Activity [10]: Moderate
25 |  |  | Cl.Cl.Cn1cc(NC(=O)c2cc(NC(=O)c3cc(NC(=O)c4ccc(C(=O)Nc5cc(C(=O)Nc6cc(C(=O)Nc7cc(C(=O)NCCC(=N)N)n(C)c7)n(C)c6)n(C)c5)nc4)cn3C)cn2C)cc1C(=O)NCCC(=N)N | >100 µg/mL | > 6.28 TD50/MIC50 |  | Activity [9]: Active
26 | > 127 µM |  | Cn1cc(NC(=O)[C@H]2CCC(N)=N2)cc1C(=O)NCCC(=N)N |  |  |  | Activity [4]: inactive
27 |  |  | Cl.Cl.Cn1cc(NC(=O)c2cc(NC(=O)c3cc(NC(=O)c4cccc(C(=O)Nc5cc(C(=O)Nc6cc(C(=O)Nc7cc(C(=O)NCCC(=N)N)n(C)c7)n(C)c6)n(C)c5)c4)cn3C)cn2C)cc1C(=O)NCCC(=N)N | >100 µg/mL | 2 TD50/MIC50 |  | Activity [9]: Active; MIC50 [2]: > 50 µg/mL
28 |  |  | Cn1cc(NC(=O)c2cc(NC(=O)c3cc(NC(=O)CCC(=O)Nc4cc(C(=O)Nc5cc(C(=O)Nc6cc(C(=O)NCCC(=N)N)n(C)c6)n(C)c5)n(C)c4)cn3C)cn2C)cc1C(=O)NCCC(=N)N |  |  |  | Activity [4]: inactive
29 |  | 3.55 µM | Cn1cc(NC(=O)c2cc(NC(=O)c3cccc(C(=O)Nc4cc(C(=O)Nc5cc(C(=O)NCCC(=N)N)n(C)c5)n(C)c4)c3)cn2C)cc1C(=O)NCCC(=N)N |  |  |  | Activity [9]: Active
30 |  |  | Cl.Cl.Cn1cc(NC(=O)c2cc(NC(=O)c3cc(NC(=O)c4cccc(C(=O)Nc5cc(C(=O)Nc6cc(C(=O)Nc7cc(C(=O)NCCC(=N)N)n(C)c7)n(C)c6)n(C)c5)n4)cn3C)cn2C)cc1C(=O)NCCC(=N)N | >100 µg/mL | > 4.4 TD50/MIC50 |  | Activity [9]: Active
31 | 17.9 µM | 1.21 µM | Cn1cc(NC(=O)c2cc(NC(=O)c3ccc(C(=O)Nc4cc(C(=O)Nc5cc(C(=O)NCCC(=N)N)n(C)c5)n(C)c4)cc3)cn2C)cc1C(=O)NCCC(=N)N |  |  |  | Activity [9]: Active; selectivity ratio [8]: 14.8
32 |  |  | Cn1cc(NC(=O)c2cc(NC(=O)CCCCCCCCC(=O)Nc3cc(C(=O)Nc4cc(C(=O)NCCC(=N)N)n(C)c4)n(C)c3)cn2C)cc1C(=O)NCCC(=N)N |  |  |  | Activity [4]: inactive
33 |  | 1.37 µM | Cn1cc(NC(=O)c2cc(NC(=O)/C=C/C(=O)Nc3cc(C(=O)Nc4cc(C(=O)NCCC(=N)N)n(C)c4)n(C)c3)cn2C)cc1C(=O)NCCC(=N)N |  |  |  | Activity [9]: Active
34 |  | 3.44 µM | Cn1cc(NC(=O)c2cc(NC(=O)[C@H]3C[C@@H]3C(=O)Nc3cc(C(=O)Nc4cc(C(=O)NCCC(=N)N)n(C)c4)n(C)c3)cn2C)cc1C(=O)NCCC(=N)N |  |  | Moderate | 
35 |  | 0.35 µM | Cn1cc(NC(=O)c2cc(NC(=O)/C=C\C(=O)Nc3cc(C(=O)Nc4cc(C(=O)NCCC(=N)N)n(C)c4)n(C)c3)cn2C)cc1C(=O)NCCC(=N)N |  |  |  | Activity [9]: Active
